Test system: Japanese patients with RET-rearranged NSCLC
Assay: ALL-RET phase 1/2 trial: safety
Assay type: in vivo, human
In short: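 Adverse events were graded by NCI CTCAE v4.0, with causal relation to treatment recorded separately. Dose finding used a 3+3 de-escalation design with 3–6 patients per cohort. DLT was evaluated over the first 21-day cycle and defined as grade ≥4 thrombopenia, grade ≥3 febrile neutropenia, grade ≥4 neutropenia lasting ≥4 days, or grade ≥3 non-hematologic toxicity, with specified exceptions. Follow-up ran until January 2019.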

SMILES: CCc1cc2c(cc1N1CCC(N3CCOCC3)CC1)C(C)(C)c1[nH]c3cc(C#N)ccc3c1C2=O [alectinib]
- grade 4 AEs (450 mg BID): no grade 4 AEs were observed
- Aspartate aminotransferase increase, any grade, number (total) (450 mg BID (N=28)): 9
- Aspartate aminotransferase increase, any grade, number [causally related] (450 mg BID (N=28)): 7
- Aspartate aminotransferase increase, any grade, percent (total) (450 mg BID (N=28)): 32.1%
- Aspartate aminotransferase increase, any grade, percent [causally related] (450 mg BID (N=28)): 25.0%
- Aspartate aminotransferase increase, grade 1–2, number (total) (450 mg BID (N=28)): 9
- Aspartate aminotransferase increase, grade 1–2, number [causally related] (450 mg BID (N=28)): 7
- Aspartate aminotransferase increase, grade 3, number (450 mg BID (N=28)): 0
- Aspartate aminotransferase increase, grade 4, number (450 mg BID (N=28)): 0
- Bilirubin increase, any grade, number (total) (450 mg BID (N=28)): 6 [6]
- Bilirubin increase, any grade, number [causally related] (450 mg BID (N=28)): 6 [6]
- Bilirubin increase, any grade, percent (450 mg BID (N=28)): 21.4%
- Bilirubin increase, grade 1–2, number (total) (450 mg BID (N=28)): 5 [5]
- Bilirubin increase, grade 1–2, number [causally related] (450 mg BID (N=28)): 5 [5]
- Bilirubin increase, grade 3, number (total) (450 mg BID (N=28)): 1 [1]
- Bilirubin increase, grade 3, number [causally related] (450 mg BID (N=28)): 1 [1]
- Bilirubin increase, grade 4, number (450 mg BID (N=28)): 0
- Constipation, any grade, number [causally related] (450 mg BID (N=28)): 12
- Constipation, any grade, percent (total) (450 mg BID (N=28)): 57.1%
- Constipation, any grade, percent [causally related] (450 mg BID (N=28)): 42.9%
- Constipation, grade 1–2, number (total) (450 mg BID (N=28)): 16
- Constipation, grade 1–2, number [causally related] (450 mg BID (N=28)): 12
- Constipation, grade 3, number (450 mg BID (N=28)): 0
- Constipation, grade 4, number (450 mg BID (N=28)): 0
- Creatine phosphokinase increase, any grade, number (total) (450 mg BID (N=28)): 13 [13]
- Creatine phosphokinase increase, any grade, number [causally related] (450 mg BID (N=28)): 13 [13]
- Creatine phosphokinase increase, any grade, percent (450 mg BID (N=28)): 46.4%
- Creatine phosphokinase increase, grade 1–2, number (total) (450 mg BID (N=28)): 12 [12]
- Creatine phosphokinase increase, grade 1–2, number [causally related] (450 mg BID (N=28)): 12 [12]
- Creatine phosphokinase increase, grade 3, number (total) (450 mg BID (N=28)): 1 [1]
- Creatine phosphokinase increase, grade 3, number [causally related] (450 mg BID (N=28)): 1 [1]
- Creatine phosphokinase increase, grade 4, number (450 mg BID (N=28)): 0
- Creatinine increase, any grade, number (total) (450 mg BID (N=28)): 8 [8]
- Creatinine increase, any grade, number [causally related] (450 mg BID (N=28)): 8 [8]
- Creatinine increase, any grade, percent (450 mg BID (N=28)): 28.6%
- Creatinine increase, grade 1–2, number (total) (450 mg BID (N=28)): 8 [8]
- Creatinine increase, grade 1–2, number [causally related] (450 mg BID (N=28)): 8 [8]
- Creatinine increase, grade 3, number (450 mg BID (N=28)): 0
- Creatinine increase, grade 4, number (450 mg BID (N=28)): 0
- Diarrhea, any grade, number (total) (450 mg BID (N=28)): 3
- Diarrhea, any grade, number [causally related] (450 mg BID (N=28)): 2
- Diarrhea, any grade, percent (total) (450 mg BID (N=28)): 10.7%
- Diarrhea, any grade, percent [causally related] (450 mg BID (N=28)): 7.1%
- Diarrhea, grade 1–2, number (total) (450 mg BID (N=28)): 2 [2]
- Diarrhea, grade 1–2, number [causally related] (450 mg BID (N=28)): 2 [2]
- Diarrhea, grade 3, number (total) (450 mg BID (N=28)): 1
- Diarrhea, grade 3, number [causally related] (450 mg BID (N=28)): 0
- Diarrhea, grade 4, number (450 mg BID (N=28)): 0
- Hyponatraemia, any grade, number (total) (450 mg BID (N=28)): 1 [1]
- Hyponatraemia, any grade, number [causally related] (450 mg BID (N=28)): 1 [1]
- Hyponatraemia, any grade, percent (450 mg BID (N=28)): 3.6%
- Hyponatraemia, grade 1–2, number (450 mg BID (N=28)): 0
- Hyponatraemia, grade 3, number (total) (450 mg BID (N=28)): 1 [1]
- Hyponatraemia, grade 3, number [causally related] (450 mg BID (N=28)): 1 [1]
- Hyponatraemia, grade 4, number (450 mg BID (N=28)): 0
- Neutropenia, any grade, number (total) (450 mg BID (N=28)): 1 [1]
- Neutropenia, any grade, number [causally related] (450 mg BID (N=28)): 1 [1]
- Neutropenia, any grade, percent (450 mg BID (N=28)): 3.6%
- Neutropenia, grade 1–2, number (450 mg BID (N=28)): 0
- Neutropenia, grade 3, number (total) (450 mg BID (N=28)): 1 [1]
- Neutropenia, grade 3, number [causally related] (450 mg BID (N=28)): 1 [1]
- Neutropenia, grade 4, number (450 mg BID (N=28)): 0
- Pneumonitis, any grade, percent (total) (450 mg BID (N=28)): 3.6%
- Pneumonitis, any grade, percent [causally related] (450 mg BID (N=28)): 0.0%
- Pneumonitis, grade 1–2, number (450 mg BID (N=28)): 0
- Pneumonitis, grade 3, number (total) (450 mg BID (N=28)): 1 [1]
- Pneumonitis, grade 3, number [causally related] (450 mg BID (N=28)): 1 [1]
- Pneumonitis, grade 4, number (450 mg BID (N=28)): 0
- Constipation, any grade, number (total) (450 mg BID (N=28; phase 1 N=3, phase 2 N=25)): 16
- dose reduction due to toxicity (450 mg BID, 28 patients): no patients required a dose reduction
- patients whose treatment was discontinued due to pneumonitis (450 mg BID, out of 28 patients): 1
- Alkaline phosphatase increase, any grade, number (total) (600 mg BID (N=6)): 2 [2]
- Alkaline phosphatase increase, any grade, number [causally related] (600 mg BID (N=6)): 2 [2]
- Alkaline phosphatase increase, any grade, percent (600 mg BID (N=6)): 33.3%
- Alkaline phosphatase increase, grade 1–2, number (total) (600 mg BID (N=6)): 1[1]
- Alkaline phosphatase increase, grade 1–2, number [causally related] (600 mg BID (N=6)): 1[1]
- Alkaline phosphatase increase, grade 3, number (total) (600 mg BID (N=6)): 1[1]
- Alkaline phosphatase increase, grade 3, number [causally related] (600 mg BID (N=6)): 1[1]
- Alkaline phosphatase increase, grade 4, number (600 mg BID (N=6)): 0
- Cholangitis, any grade, number (total) (600 mg BID (N=6)): 1 [1]
- Cholangitis, any grade, number [causally related] (600 mg BID (N=6)): 1 [1]
- Cholangitis, any grade, percent (600 mg BID (N=6)): 16.7%
- Cholangitis, grade 1–2, number (600 mg BID (N=6)): 0
- Cholangitis, grade 3, number (total) (600 mg BID (N=6)): 1 [1]
- Cholangitis, grade 3, number [causally related] (600 mg BID (N=6)): 1 [1]
- Cholangitis, grade 4, number (600 mg BID (N=6)): 0
- Constipation, any grade, number (total) (600 mg BID (N=6)): 4 [4]

Reference: publication PMC7867784 (Translational Lung Cancer Research, 2021)
